Assays:
[1] = target: T1, 5-hydroxytryptamine receptor 1A (Homo sapiens) (UniProt P08908); assay: Compound at 1 uM was tested for the inhibition of radioligand [3H]8-OH-DPAT binding to recombinant human 5-hydroxytryptamine 1A receptor
T1 sequence (whole entry): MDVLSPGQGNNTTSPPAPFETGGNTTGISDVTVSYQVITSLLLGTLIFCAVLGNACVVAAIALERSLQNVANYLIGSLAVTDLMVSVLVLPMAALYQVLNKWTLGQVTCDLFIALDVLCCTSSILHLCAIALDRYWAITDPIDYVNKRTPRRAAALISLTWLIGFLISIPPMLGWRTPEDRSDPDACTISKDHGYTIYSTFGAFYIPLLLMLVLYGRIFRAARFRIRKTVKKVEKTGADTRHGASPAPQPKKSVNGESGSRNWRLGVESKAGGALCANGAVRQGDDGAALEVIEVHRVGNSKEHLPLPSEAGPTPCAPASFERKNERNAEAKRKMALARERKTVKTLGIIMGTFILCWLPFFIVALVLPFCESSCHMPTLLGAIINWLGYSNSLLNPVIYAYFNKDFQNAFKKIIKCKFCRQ

[2] = target: T2, Alpha-2B adrenergic receptor (Rattus norvegicus) (UniProt P19328); assay: Compound at 1 uM was tested for the inhibition of radioligand [3H]yohimbine binding to rat alpha-2B adrenergic receptor
T2 sequence (whole entry): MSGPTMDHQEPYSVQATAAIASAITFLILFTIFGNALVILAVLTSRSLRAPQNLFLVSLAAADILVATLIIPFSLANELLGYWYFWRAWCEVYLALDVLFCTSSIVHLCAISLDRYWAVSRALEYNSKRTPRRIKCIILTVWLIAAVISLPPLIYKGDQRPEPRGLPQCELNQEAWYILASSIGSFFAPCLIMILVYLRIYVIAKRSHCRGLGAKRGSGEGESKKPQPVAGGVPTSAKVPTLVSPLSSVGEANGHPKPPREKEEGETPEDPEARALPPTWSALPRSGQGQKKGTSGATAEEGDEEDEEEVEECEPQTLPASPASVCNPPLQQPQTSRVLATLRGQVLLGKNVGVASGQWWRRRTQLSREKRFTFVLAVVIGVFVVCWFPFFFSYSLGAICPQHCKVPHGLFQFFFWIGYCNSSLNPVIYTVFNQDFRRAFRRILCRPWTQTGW
In short: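 Rat kidney cortical membranes; [3H]yohimbine, 25 °C for 30 min, pH 7.4 Tris-HCl/NaCl/EDTA; 10 μM phentolamine for nonspecific binding. Percent inhibition at 1 μM compound, in duplicate; filtration, scintillation counting.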

[3] = target: T3, Alpha-1B adrenergic receptor (Homo sapiens, UniProt P35368); assay: Binding affinity towards cloned human alpha-1B adrenergic receptor was determined using [125]-HEAT as radioligand
T3 sequence (P35368 whole entry): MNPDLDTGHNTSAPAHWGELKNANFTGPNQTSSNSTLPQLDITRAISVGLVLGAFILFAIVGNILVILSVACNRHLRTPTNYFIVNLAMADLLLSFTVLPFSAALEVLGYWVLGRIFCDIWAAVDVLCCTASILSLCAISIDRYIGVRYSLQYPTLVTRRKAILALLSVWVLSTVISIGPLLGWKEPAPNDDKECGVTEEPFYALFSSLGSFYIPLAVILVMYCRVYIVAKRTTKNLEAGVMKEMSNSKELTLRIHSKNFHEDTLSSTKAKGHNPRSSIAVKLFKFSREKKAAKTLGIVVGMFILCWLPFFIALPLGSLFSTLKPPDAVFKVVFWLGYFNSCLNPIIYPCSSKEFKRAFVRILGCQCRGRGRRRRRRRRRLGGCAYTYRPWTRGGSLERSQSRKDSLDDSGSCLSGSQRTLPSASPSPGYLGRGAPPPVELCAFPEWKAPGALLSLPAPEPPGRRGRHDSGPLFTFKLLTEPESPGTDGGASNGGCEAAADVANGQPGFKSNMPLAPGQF
In short: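 Human α1a, α1b and α1d cDNAs transiently expressed in COS-1 cells (DEAE-dextran); membranes harvested 72 h post-transfection. Competition versus 50 pM [125I]HEAT (final), 0.1 pM–10 μM test compound in half-log steps, in TNE buffer pH 7.4. Membrane protein 0.1 μg (α1a, α1b) or 2.6 μg (α1d); 1 h at 25 °C. Filtration, scintillation counting; Ki = IC50/(1 + [L]/Kd). Ratios are subtype Ki over α1a Ki.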

[4] = target: T4, Alpha-2A adrenergic receptor (Homo sapiens) (UniProt P08913); assay: Compound at 1 uM was tested for the inhibition of radioligand [3H]MK-912 binding to recombinant human alpha-2A adrenergic receptor
T4 sequence (whole entry): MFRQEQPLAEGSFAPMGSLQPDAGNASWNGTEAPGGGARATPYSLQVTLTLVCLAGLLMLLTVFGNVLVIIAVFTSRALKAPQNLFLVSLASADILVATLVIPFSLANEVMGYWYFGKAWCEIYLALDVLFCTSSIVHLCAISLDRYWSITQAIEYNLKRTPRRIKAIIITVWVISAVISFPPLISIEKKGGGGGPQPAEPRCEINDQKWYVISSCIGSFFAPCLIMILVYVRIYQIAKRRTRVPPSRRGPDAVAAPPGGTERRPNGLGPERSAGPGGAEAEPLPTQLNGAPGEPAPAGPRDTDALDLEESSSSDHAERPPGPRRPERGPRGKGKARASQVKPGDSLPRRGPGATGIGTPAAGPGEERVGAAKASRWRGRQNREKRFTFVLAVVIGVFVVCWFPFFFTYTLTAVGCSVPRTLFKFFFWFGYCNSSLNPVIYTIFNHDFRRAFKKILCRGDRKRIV
In short: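 Recombinant human α2a or α2c receptors in CHO cell membranes; [3H]MK912, 60 min at 25 °C in 50 mM Tris-HCl, 150 mM NaCl, 5 mM EDTA, pH 7.4; WB4101 (10 μM) for nonspecific binding. Percent inhibition at 1 μM in duplicate; filtration, scintillation counting.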

D(2) dopamine receptor = D(2) dopamine receptor (Homo sapiens, UniProt P14416); assay: Compound at 1 uM was tested for the inhibition of radioligand [3H]spiperone binding to recombinant human Dopamine receptor D2L
In short: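 D2L (human, CHO-expressed) membranes; [3H]spiperone, 25 °C, 120 min; pH 7.4 Tris-HCl/NaCl/EDTA; nonspecific with 10 μM haloperidol. Compound at 1 μM, percent inhibition in duplicate; filtration, scintillation counting.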

[5] = target: Histamine H1 receptor (Cavia porcellus) (UniProt P31389); assay: Compound at 1 uM was tested for the inhibition of radioligand [3H]pyrilamine binding to central histamine H1 receptor in guinea pig brain
In short: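 Central H1 from guinea pig brain membranes; [3H]pyrilamine 25 °C for 60 min, pH 7.4 Tris-HCl/NaCl/EDTA buffer; 1 μM pyrilamine for nonspecific binding. Percent inhibition by compound at 1 μM, duplicate; filtered, scintillation counted.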

Histamine H1 receptor (Cavia porcellus), sequence (P31389 whole entry): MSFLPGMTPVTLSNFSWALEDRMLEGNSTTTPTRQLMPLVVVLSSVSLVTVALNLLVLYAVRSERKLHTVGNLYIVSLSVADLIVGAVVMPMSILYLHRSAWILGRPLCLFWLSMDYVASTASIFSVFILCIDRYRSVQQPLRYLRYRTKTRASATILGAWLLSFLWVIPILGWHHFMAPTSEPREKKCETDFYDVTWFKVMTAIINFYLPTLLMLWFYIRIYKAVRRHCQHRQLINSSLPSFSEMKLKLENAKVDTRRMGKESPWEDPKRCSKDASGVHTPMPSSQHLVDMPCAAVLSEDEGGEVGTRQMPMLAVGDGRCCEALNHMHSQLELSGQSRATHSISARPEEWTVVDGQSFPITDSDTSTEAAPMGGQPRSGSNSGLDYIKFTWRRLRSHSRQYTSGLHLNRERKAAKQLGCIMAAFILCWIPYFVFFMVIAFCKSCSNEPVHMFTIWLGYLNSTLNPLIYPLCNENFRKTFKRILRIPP
D(2) dopamine receptor, sequence (P14416 whole entry): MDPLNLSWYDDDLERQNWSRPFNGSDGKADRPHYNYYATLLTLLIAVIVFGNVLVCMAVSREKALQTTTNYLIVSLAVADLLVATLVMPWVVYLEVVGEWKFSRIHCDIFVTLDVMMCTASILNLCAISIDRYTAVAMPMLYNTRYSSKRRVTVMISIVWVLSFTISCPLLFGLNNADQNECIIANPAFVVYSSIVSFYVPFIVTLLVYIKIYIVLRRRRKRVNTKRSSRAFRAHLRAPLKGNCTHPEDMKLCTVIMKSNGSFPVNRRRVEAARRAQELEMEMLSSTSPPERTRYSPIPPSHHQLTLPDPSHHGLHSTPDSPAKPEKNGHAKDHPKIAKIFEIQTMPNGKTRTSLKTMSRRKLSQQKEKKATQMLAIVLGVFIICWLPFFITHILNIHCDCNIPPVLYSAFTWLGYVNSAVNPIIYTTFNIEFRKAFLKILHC

`CCOc1ccccc1OCCN[C@H](C)Cc1ccc(OC)c(S(N)(=O)=O)c1` [TAMSULOSIN] was tested, and the inhibition [1] was 115%, the inhibition [2] was 86% and the Ki [3] was 1.92 nM. For the same molecule, the inhibition [4] was 82%, the inhibition (D(2) dopamine receptor) was 53% and the inhibition [5] was 18%.
For `Cc1ccc(N2C(=O)c3ccc(C(=O)NC[C@H](O)CN4CCN(c5ccccc5OC(C)C)CC4)cc3C2=O)cc1`, the inhibition [1] was 92%, the inhibition [2] was 75% and the Ki [3] was > 1650 nM. The inhibition [4] was 19%, the inhibition (D(2) dopamine receptor) was 68% and the inhibition [5] was 93%.
`COc1ccc(N2C(=O)c3ccc(C(=O)NCCCN4CCN(c5ccccc5OC(C)C)CC4)cc3C2=O)cc1` showed an inhibition [1] of 104%, an inhibition [2] of 79% and a Ki [3] of 361 nM. For the same molecule, the inhibition [4] was 80%, the inhibition (D(2) dopamine receptor) was 83% and the inhibition [5] was 97%.
In the case of `Cc1ccc(N2C(=O)c3ccc(C(=O)NCCCN4CCN(c5ccccc5OC(C)C)CC4)cc3C2=O)cc1`, the inhibition [1] is reported as 90%, the inhibition [2] is reported as 66% and the Ki [3] is reported as > 2000 nM. For the same molecule, the inhibition [4] was 87%, the inhibition (D(2) dopamine receptor) was 83% and the inhibition [5] was 97%.
`CC(C)Oc1ccccc1N1CCN(CCCNC(=O)c2ccc3c(c2)C(=O)N(c2cccc(F)c2)C3=O)CC1` showed an inhibition [1] of 95%, an inhibition [2] of 78% and a Ki [3] of 482 nM. For the same molecule, the inhibition [4] was 78%, the inhibition (D(2) dopamine receptor) was 89% and the inhibition [5] was 87%.
With `CC(C)Oc1ccccc1N1CCN(C[C@@H](O)CNC(=O)c2ccc3c(c2)C(=O)N(c2cccc(F)c2)C3=O)CC1` the inhibition [1] was 98%, the inhibition [2] was 70% and the Ki [3] was > 2000 nM. For the same molecule, the inhibition [4] was 29%, the inhibition (D(2) dopamine receptor) was 55% and the inhibition [5] was 95%.
For `CC(C)Oc1ccccc1N1CCN(C[C@@H](O)CNC(=O)c2ccc3c(c2)C(=O)N(c2ccc(N(C)C)cc2)C3=O)CC1`, the inhibition [1] was 92%, the inhibition [2] was 73% and the Ki [3] was > 2000 nM. The inhibition [4] was 18%, the inhibition (D(2) dopamine receptor) was 71% and the inhibition [5] was 88%.

Source: ChEMBL document CHEMBL1133729, “Design, synthesis, and structure-activity relationships of phthalimide-phenylpiperazines: a novel series of potent and selective alpha(1)(a)-adrenergic receptor antagonists” (J Med Chem, 2000)
